# Screening data: PubChem, Johns Hopkins Ion Channel Center
# This is a sample that favours compounds with a hit; in the whole collection about 3.5% have one here.
# RGS4 block = inhibitors of human RGS4; P49798; HEK293 M3R/RGS4 inducible, Fluo-4 calcium flux; hits give high values; triggered by carbachol at its EC20; B-score at 10 µM; 310,000 tested, 0.45% active;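 active = B-score, a plate-corrected calcium signal, over three deviations above library mean, with baseline fluorescence within five deviations of library mean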;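 also: RGS4 expression induced by doxycycline in cells with stable M3 receptor; B-score is computed from the integrated fluorescence ratio over baseline after carbachol; higher B-score means a larger calcium signal and so more RGS4 inhibition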
# Target sequence (P49798 whole entry, looked up): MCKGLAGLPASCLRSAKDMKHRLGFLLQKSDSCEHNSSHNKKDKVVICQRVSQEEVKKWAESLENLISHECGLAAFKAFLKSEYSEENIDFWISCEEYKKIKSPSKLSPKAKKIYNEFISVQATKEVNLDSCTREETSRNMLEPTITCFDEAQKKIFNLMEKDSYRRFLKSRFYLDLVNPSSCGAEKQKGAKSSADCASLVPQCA
# MrgX1 PAM = allosterically activates human MrgX1 receptor signaling. Q96LB2. MrgX1-HEK293, Fluo-4 calcium flux, FDSS; hits give high values. B-score at 10 µM. 310,000 tested, 0.63% active. AID 588675;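 active = plate-corrected calcium response at least 3 library SD above typical, normal starting fluorescence, not activating the receptor alone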;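 also: compound read alongside a low EC10 to EC30 dose of BAM8-22 agonist; peak minus trough fluorescence over baseline measured at the second addition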
# Target sequence (Q96LB2 whole entry, looked up): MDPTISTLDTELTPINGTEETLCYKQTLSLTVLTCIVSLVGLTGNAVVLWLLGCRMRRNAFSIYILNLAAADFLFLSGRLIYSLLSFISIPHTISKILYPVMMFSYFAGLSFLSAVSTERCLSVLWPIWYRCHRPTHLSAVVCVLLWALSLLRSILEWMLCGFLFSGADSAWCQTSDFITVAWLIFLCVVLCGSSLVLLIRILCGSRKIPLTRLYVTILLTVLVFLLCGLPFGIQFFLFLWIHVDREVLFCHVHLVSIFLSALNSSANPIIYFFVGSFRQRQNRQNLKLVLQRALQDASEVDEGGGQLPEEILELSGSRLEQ
# RGS4 act = potentiators or activators of RGS4. HEK293 M3R/inducible RGS4, carbachol calcium flux Fluo4; hits give low values. B-score at 10 µM. 310,000 tested, 0.92% active. AID 463111;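 active = B-score of the integrated calcium signal more than 4 SD below the library mean, with starting fluorescence not abnormally high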;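 also: negative B-score means reduced calcium response which marks RGS4 activation or potentiation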
#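 Material: M3R-expressing HEK293 line, RGS4 induced by doxycycline | Schedule: Overnight RGS4 induction, 30 min dye load 37 °C, 20 min compound RT | Measured by: Fluo4 fluorescence kinetic imaging of calcium | Read-out: Integrated calcium ratio converted to B score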
# MrgX1 ag = agonists of human MrgX1 receptor; Q96LB2; MrgX1-HEK293 cells, Fluo-4 calcium fluorescence, agonist mode; hits give high values; B-score at 10 µM; 310,000 tested, 0.44% active; AID 588627;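 active = calcium response B-score plate-corrected fluorescence ratio at least 3 library SD, with starting fluorescence B-score inside 5 SD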
#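 Test system: HEK293 cells stably expressing human MrgX1 receptor; amount: 15,000 cells per well; doses: compound delivered in addition one of three; times: overnight plating before 1 h dye loading; detection: Fluo-4 NW calcium-flux fluorescence, kinetic read; read-out basis: B-scored fluorescence response ratio; controls: positive and negative controls per plate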
# MrgX1 antag = antagonists of human MrgX1 receptor. Q96LB2. MRGX1-HEK293 calcium flux, Fluo-4, BAM8-22 antagonism; hits give low values. B-score at 10 µM. 310,000 tested, 1.3% active. AID 588676;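 active = calcium-response B-score plate-corrected more than 3 library SD below zero, starting fluorescence within 5 deviations, no agonist response on first addition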;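 also: peak minus trough fluorescence over baseline after final BAM8-22 challenge near maximal dose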
# * = called active by the depositor; i = inactive; · = no result given.
SMILES,RGS4 block,MrgX1 PAM,RGS4 act,MrgX1 ag,MrgX1 antag
O=C(c1ccccc1)N1CCCC(C(=O)N2CCN(c3ccccc3)CC2)C1 (stereo not given),i,i,i,i,i
N#Cc1c(-c2ccccc2)cc(-c2ccccc2)[nH]c1=O,i,i,i,i,i
CC(C)(C)c1cc(C(=O)Nc2cccnc2)cc(C(=O)Nc2cccnc2)c1,i,i,i,i,i
CN(Cc1cccc(F)c1)C(=O)C(c1ccccc1)c1ccccc1,i,i,i,i,i
CC1=NOC(=O)/C1=C\c1ccc(-c2cccc(Cl)c2)o1,i,i,-8.95*,i,i
c1ccc2cc(OCCCn3ccnc3)ccc2c1,i,i,i,i,i
CCCOc1ccc(CNC(=O)c2ccc3c(c2)N(CC)CCS3)cc1,i,i,i,i,i
COc1ccc(O[C@H]2C=C[C@@H](c3ccccc3)O[C@@H]2COC(=O)CC/C(C)=N/OC[C@@H](O)COCc2ccco2)cc1,i,i,-9.69*,i,i
CC(C)C[C@H](NC(=O)C1CCN(S(=O)(=O)c2ccccc2)CC1)C(=O)NCc1ccccn1,i,i,i,i,i
Cc1cccc(C)c1NC(=O)N1CCC(C(=O)c2ccc(F)cc2)CC1,i,i,i,i,i
CCN(CC)c1ccc(/C=C2\C(=O)N(c3nnc(C)c(=O)[nH]3)N=C2C)cc1,i,i,i,41.6*,i
COc1cc(CNC(C)c2ccccc2)cc(Br)c1OCc1ccc(F)cc1 (stereo not given),i,i,-8.48*,i,i
COC(=O)[C@H](Cc1ccccc1)NC(=O)N1CCN(c2ccc(F)cc2)CC1,i,i,i,i,i
CCCCn1c(=O)c2ccccc2n2c(=S)[nH]nc12,i,i,i,i,-5.43*
O=C(Nc1ncc(S(=O)(=O)c2ccc([N+](=O)[O-])cc2)s1)c1cccc2ccccc12,i,i,-7.65*,i,i
Cc1nnc(SCc2cc(=O)[nH]c(/N=C(\N)Nc3ccccc3Sc3ccccc3)n2)s1,i,i,-7.4*,i,i
Cc1cc(C)c2c(=O)n(CC(=O)NCCCN3CCN(c4ccccc4F)CC3)sc2n1,i,i,-9.63*,i,i
COc1cc(/C=C2\C(=N)N3N=C(C)SC3=NC2=O)cc(Cl)c1OCCOc1ccc(NC(C)=O)cc1,i,7.61*,i,i,i
CCOC(=O)CN1C(=O)NC(C)(c2ccc(OC(F)F)cc2)C1=O (stereo not given),i,i,i,i,i
CCC(=O)OCCNc1cc(Sc2nc3ccccc3s2)c2nonc2c1[N+](=O)[O-],i,i,i,i,i
CCN(CC)c1ccc(N=Cc2cc(Br)ccc2O)cc1,i,i,i,i,i
N#C/C(=C\c1ccc([N+](=O)[O-])o1)c1nc2ccccc2[nH]1,i,i,i,i,-4.51*
O=[N+]([O-])c1cccc(S(=O)(=O)N/N=C\c2ccc3c(c2)OCO3)c1,i,13*,i,i,i
O=C1/C(=C\c2ccco2)CCC/C1=C\c1ccco1,i,7.56*,i,i,i
CCCOC(=O)/C(C(N)=NCc1ccccc1)=C(\O)OCCC,i,i,i,28.3*,i
SMILES,RGS4 block,MrgX1 PAM,RGS4 act,MrgX1 ag,MrgX1 antag
C[C@@H]1CN(C2CCN(Cc3nc(C(c4ccccc4)c4ccccc4)no3)CC2)C[C@H](C)O1,i,i,i,i,i
CCn1c(=O)c(C(=O)NNC(=O)c2ccccc2)c(O)c2ccccc21,i,i,i,30.2*,i
COc1ccc(CNC(=O)C(c2cccs2)N(Cc2ccco2)C(=O)Cc2cccs2)cc1 (stereo not given),i,i,-7.36*,i,i
CCN(CC1CCCN(CCc2cccc(F)c2)C1)C(=O)c1cc(C)oc1C (stereo not given),i,i,i,i,i
COc1cc(SC)ccc1C(=O)NNC(=O)c1cc(C)oc1C,i,i,i,i,-4.84*
CCOC(=O)C1=C(c2ccccc2)NC(=S)NC1c1cccc([N+](=O)[O-])c1 (stereo not given),i,i,i,i,i
CC(C)n1nc(C(=O)Nc2cccc(S(=O)(=O)NCc3ccco3)c2)c2ccccc2c1=O,i,i,-7.21*,i,i
CC(C)(C)NC(=S)N/N=C\c1ccc(-c2ccc([N+](=O)[O-])cc2)o1,i,i,i,28.3*,i
Cc1cccc(N2CCN(C(=O)c3cccc(N4C(=O)C5C6C=CC(C6)C5C4=O)c3)CC2C)c1 (stereo not given),i,i,i,i,i
CC1CC(C)CN(C(=O)c2ccc3c(c2NCCO)C(=O)c2ccccc2C3=O)C1 (stereo not given),i,13.9*,i,i,i
O=C(NC12CC3CC(CC(C3)C1)C2)c1cccnc1Cl,i,i,i,i,i
COc1cc(NC(=O)c2oc3ccccc3c2C)ccc1NC(=O)c1ccco1,i,i,i,i,i
COc1ccc(CNC(=O)C(c2ccc(C)cc2)N(Cc2cccs2)C(=O)c2ccc3c(c2)OCCO3)cc1 (stereo not given),i,i,-7.5*,i,i
Cc1ccc(NC(=O)C2CC(=O)Nc3nncn32)cc1 (stereo not given),i,i,i,i,i
